# Screening results (PubChem BioAssay)
# INS promoter act: TRM-6 insulin promoter activation; TRM-6 cells (human fetal islet line), insulin promoter eGFP reporter, imaging; plate-scaled: unstimulated 0, stimulated control 100; activation, % at 2 µM; 0.81% of 130,000 active; AID 1296;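 active = activation at 2 µM above a set limit, confirmed on inspection of the cell images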;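 note: share of cells whose green reporter signal exceeds an intensity cutoff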
#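 Assay system: TRM-6 human fetal islet cells, insulin promoter–eGFP reporter; Also added: 0.75 µM tamoxifen as reporter inducer; Schedule: 15 h tamoxifen pre-treatment, 48 h compound treatment at 37 °C; Signal: fixed-cell fluorescence microscopy, eGFP plus Hoechst; Read-out: percent activation from GFP-positive cell fraction; Control set: stimulated and unstimulated wells.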
# An asterisk follows results filed as active. Only a selection was taken, and hits are over-represented in it overall.
SMILES,INS promoter act
CCC(C)C(NC(=O)OC(C)(C)C)C(=O)NC(C)C(N)=O (centres undefined),6.7
COC(=O)CC/C(O)=C1/C(=N)CC(C)(C)CC1=O,-3.3
CCOC(=O)N1CCN(C(=O)CCNS(=O)(=O)c2ccc3c(c2)c(=O)n(C)c(=O)n3C)CC1,292.9*
COc1cc(C(=O)NC2CCN(Cc3nnnn3Cc3ccc(F)cc3)CC2)cc(OC)c1OC,515.4*
O=S(=O)(Nc1nccs1)c1ccc(Cl)cc1,-9.4
COc1ccc(Nc2nc(Nc3ccc(OC)cc3OC)nc(N3CCN(C)CC3)n2)c(OC)c1,316.7*
CC1=C(C(=O)Nc2cccnc2)C(c2cccnc2)n2ncnc2N1 (centres undefined),-6.7
CCOc1cc(CNCC2CCCN2CC)cc(Cl)c1OC (centres undefined),345.0*
COc1ccc(OC)c(N(CC(N)=O)S(=O)(=O)c2ccc(OC)c(OC)c2)c1,-3.3
S=C(NC1CCCCC1)NC1CC2CCC(C1)N2Cc1ccccc1 (centres undefined),-8.3
CCCCOC(=O)N/N=C/C=C/c1ccccc1,0.0
CCC(=O)Nc1ccc(C(=O)NNC(=O)COc2cccc(C)c2)cc1,3.3
CC(=O)N(c1nc(CCl)cs1)c1c(C)cc(C)cc1C,2.7
Cc1ccc(NC(=O)C2CCCN2C(=O)Oc2ccccc2)cc1C (centres undefined),0.0
CCOC(=O)/C(C#N)=C\C=C1C=CN(C)C=C1,110.5*
NC(=O)C1(N2CCCCC2)CCN(C(=O)CSc2nc3ccccc3o2)CC1,0.0
Cc1cc(Cl)c(OCCCN2CCCCC2)c(Br)c1,146.2
Cc1ccc(NC(=O)c2ccccc2NS(=O)(=O)c2ccc(Cl)s2)cc1S(=O)(=O)N1CCOCC1,-7.7
CCN(CC)CCCN1C(=O)C(=O)/C(=C(/O)c2ccc(C)cc2)C1c1ccccn1 (centres undefined),0.0
Cc1nnc(SCCN2CCOCC2)c2nn(-c3ccccc3F)c(C)c12,7.7
O=[N+]([O-])c1ccc(OCc2cnc(Cl)s2)cc1,239.5*
CCC(C)NS(=O)(=O)c1ccc(OCC(=O)NCc2ccc3c(c2)OCO3)cc1 (centres undefined),0.0
O=C(NCCCn1ccnc1)c1cc2cc([N+](=O)[O-])ccc2oc1=O,0.0
Cc1csc(NC(=O)c2cccc(S(=O)(=O)N3CCCCC3)c2)n1,0.0
COc1ccc(/C(O)=C2/C(=O)C(=O)N(CCN(C)C)C2c2cccnc2)cc1OC (centres undefined),7.1
SMILES,INS promoter act
Cc1ccc(C(=O)COC(=O)CCc2nc3ccccc3[nH]c2=O)cc1C,0.0
CCNc1nc(C)c(CN(C(C)=O)c2ccccc2)nc1C#N,0.0
CCc1cccc(C)c1NC(=O)C1CN(S(=O)(=O)c2ccccc2)CCN1S(=O)(=O)c1ccccc1 (centres undefined),7.7
Nc1cc(Oc2ccc(F)cc2F)cc([N+](=O)[O-])c1,-6.7
CC1CC1C(=O)OCC(=O)NC(=O)NC12CC3CC(CC(C3)C1)C2 (centres undefined),-100.0
Cc1cc(Cl)ccc1OCC(=O)Nc1ccccc1N1CCOCC1,362.9
Cc1ccc(Cn2c(SCC(=O)NCC3CCCO3)nc3c2c(=O)n(C)c(=O)n3C)cc1 (centres undefined),114.3
CC(/C=C/c1ccccc1)=N\NC(=O)c1ccc(Br)cc1,388.9*
O=C(N/C(=C/c1cccnc1)C(=O)N1CCOCC1)c1ccccc1Br,2.9
COc1cccc(-c2nn[nH]n2)c1O,-7.7
O=C(Cc1ccccc1)Nc1cc(C(=O)c2ccccc2)ccc1N1CCOCC1,0.0
CC(C)[C@H](NC(=O)c1ccc(C(C)(C)C)cc1)C(=O)Nc1nnc(C2CC2)s1,-5.4
CC(C)(C)c1ccc(Cn2nc(CC(=O)O)c3ccccc3c2=O)cc1,272.2*
Cc1ccccc1OCC(=O)Nc1cccc2nsnc12,-42.9
COC(=O)C(Cc1cnc(Cl)s1)(C(=O)OC)c1ccccc1[N+](=O)[O-],-8.3
Cn1c(N)c(C(=O)COC(=O)CNS(=O)(=O)c2ccc(Cl)c(Cl)c2)c(=O)n(C)c1=O,7.7
CCCN(CC(=O)Nc1ccc(F)c(F)c1F)CC(=O)Nc1c(Cl)cccc1Cl,5.9
Cc1ccc(S(=O)(=O)N(C)C)cc1NC(=O)COC(=O)c1ccc2c(c1)OCO2,102.9
COc1ccc(N2C(=O)C(CC(N)=O)N(NC(=O)c3cccc(OC)c3)C2=S)cc1 (centres undefined),0.0
Cc1cc(C)c(OCCN2C(=O)NC(C)(C)C2=O)c(Cl)c1,7.7
COc1ccc(NC(=O)/C(Cl)=C(/Cl)S(=O)Cc2ccccc2Cl)cn1 (centres undefined),669.2*
CCCc1cc(NCc2ccccn2)n2c(nc3ccccc32)c1C#N,0.0
c1ccc2[nH]c(CN3CCOCC3)nc2c1,-2.9
CCOc1cc(-c2noc(CCC(=O)Nc3cccnc3)n2)ccc1OC,-3.1
CN1C(=O)/C(=C/c2ccccc2OCc2cccc(F)c2)N(C)C1=S,5.1
SMILES,INS promoter act
CC(=NC1CC1)C1=C(O)c2ccccc2C1=O,5.6
Cc1ccnc(N2CCC(C(=O)NNC(=O)c3ccccc3C)CC2)n1,-6.5
Cc1cc(C(=O)CSc2nnc(-c3ccc(F)cc3)o2)c(C)n1CC1COc2ccccc2O1 (centres undefined),7.7
Cc1ccc(NC(=O)CN(C)C(=O)COc2ccc(C(=O)c3ccc(F)cc3)cc2)cc1,0.0
Cc1nn(C)cc1C(C(=O)NC1CCCCC1)N(C(=O)Cc1cccs1)c1ccc(C(C)C)cc1 (centres undefined),200.0*
CC(C)C1OC(c2cccc(NC(=O)c3cccs3)c2)OCC1(C)C (centres undefined),6.7
CC(=Nc1ccccc1C)C1=C(O)CSC1=O,4.3
CC1Nc2ccccc2C(=O)N1NC(=O)c1ccc(Br)cc1 (centres undefined),0.0
O=C(c1ccccn1)N(Cc1cccs1)C1(C(=O)NC2CCCCC2)CCCCC1,136.4
COC(=O)c1ccccc1NC(=O)c1ccc(COc2ccccc2)o1,584.6*
O=C(CCSCCC(=O)NCCN1CCOCC1)NCCN1CCOCC1,-6.9
N#Cc1c2c(c(=S)n(-c3ccccc3)c1N)CCCC2,273.3*
Cc1ccc(S(=O)(=O)NCc2ccco2)cc1C(N)=O,-8.3
CN(C)c1ccc(/C=N/N2C(=N)N(c3ccccc3)C(=S)C2=Nc2ccccc2)cc1,252.4
Cc1c(Cl)c(-c2n[nH]c(=S)n2-c2ccc(F)cc2)nn1C,7.7
Cc1nc2ccc(Cl)cc2c(-c2ccccc2F)c1CC(=O)O,9.1
COc1ccc(-n2cc(CNCCc3cnc[nH]3)c(-c3cccc(F)c3)n2)cc1,-2.4
Cn1c(=O)c2c(SCCN3CCOCC3)nc(C3CCCC3)nc2n(C)c1=O,-9.1
Cc1cc(C)cc(NC(=S)NCc2ccc3c(c2)OCO3)c1,-2.3
Cc1c(/C=N\NC(=O)C2COc3ccc(C(C)(C)C)cc3O2)c2ccccc2n1C (centres undefined),0.0
O=C(NN1C(=O)c2ccccc2NC1c1ccccn1)c1ccc([N+](=O)[O-])cc1 (centres undefined),-3.3
COC(=O)c1ccc(NC(=O)COc2ccc(S(=O)(=O)NC(C)(C)C)cc2)cc1,442.9*
O=C(OC(C(=O)NC1CCCC1)c1ccncc1)C1=Cc2ccccc2OC1 (centres undefined),2.7
Cc1nc2ccccn2c1C(=O)NCC(C)C,0.0
Cc1cc(C)nc(NS(=O)(=O)c2ccc(NC(=O)COc3ccccc3)cc2)n1,-2.7
